Experimental data from ChEMBL document CHEMBL1681759, “Synthesis and biological evaluation of benzimidazole-5-carbohydrazide derivatives as antimalarial, cytotoxic and antitubercular agents” (Bioorg Med Chem, 2011).
≈ marks a conversion by molar mass, not a printed value.

Key:
Plasmodium berghei [1] = experiment: Antimalarial activity against chloroquine-susceptible Plasmodium berghei ANKA assessed as inhibition of trophozoite extract-mediated mouse hemoglobin hydrolysis at 10 mM after 18 hrs by SDS-PAGE; type: functional
Summary of the method: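 Trophozoite extract came from P. berghei-infected mouse blood at 30–50% parasitemia: RBCs percoll-purified (80–70%), saponin-lysed, then freeze–thawed three times. Substrate was native haemoglobin from uninfected mouse erythrocytes lysed in water. The mix held GSH and acetate buffer (0.2 M, pH 5.4). Compound was added in DMSO and incubated 37 °C, 18 h. Reactions were stopped with reduced sample buffer.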

[2] = Inhibition of beta-hematin formation assessed as inhibition of […] polymerization at […] after 48 hrs; type: functional
Summary of the method: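 Hemin chloride (50 µL, 4 mM in DMSO) was mixed in triplicate with compound in DMSO; water or DMSO served as controls. Reaction was started with acetate buffer (0.2 M, pH 4.4) and run 37 °C for 48 h. The pellet was DMSO-washed twice, dissolved in 0.2 N NaOH, diluted 1:2 in 0.1 N NaOH, and read at 405 nm as % inhibition of FP polymerization.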

Plasmodium berghei [3] = experiment: Antimalarial activity against chloroquine-susceptible Plasmodium berghei ANKA infected in Balb-C mouse assessed as inhibition parasitemia at 20 mg/kg, ip qd for 4 days […]; type: functional; settings: 96 h, route intraperitoneal
Summary of the method: (§1)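 Balb-C mice (18–23 g, n = 6) were infected iv in the caudal vein with 10⁶ P. berghei ANKA-infected RBCs. Dosing started 2 h post-infection: 20 mg/kg ip once daily for 4 days, DMSO stock diluted in Saline-Tween 20 (2%). Chloroquine 25 mg/kg served as positive control; untreated mice were controls. Parasitemia was read on day 4 from Giemsa smears, and survival days were recorded.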

Plasmodium berghei [4] = experiment: Antimalarial activity against chloroquine-susceptible Plasmodium berghei ANKA infected in Balb-C mouse; type: functional, organism-based; summary of the method: as §1
NCI-H460 = experiment: Cytotoxicity against human H460 cells assessed as growth inhibition after 48 hrs by sulforhodamine B assay; type: functional; settings: NCI-H460, 48 h
Summary of the method: (§2)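 Cells were exposed to serial compound dilutions in 96-well plates for 48 h at 37 °C alongside solvent controls. Growth was read colorimetrically by sulforhodamine B. GI50 is the concentration giving a 50% reduction in absorbance versus solvent-treated controls, derived by linear regression.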

[5] = test system: Mycobacterium tuberculosis; experiment: Antimycobacterial activity against Mycobacterium tuberculosis H37Rv after 5 days by tetrazolium microplate assay; type: functional; settings: 120 h
Summary of the method: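 Tetrazolium microplate assay run in 7H9GC broth. DMSO stocks (4 mg/mL) were diluted to final 0.4–25 µg/mL. Isoniazid (0.125–32 µg/mL) and rifampin (0.063–16 µg/mL) were positive controls; inoculum-only and DMSO controls were included. Plates were incubated 5 days at 37 °C, then an MTT-Tween 80 mix was added and incubation continued 24 h at 37 °C. Run in triplicate. MIC = lowest concentration preventing the yellow-to-purple colour change.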

[6] = Cytotoxicity against mouse 3T3 cells assessed as growth inhibition after 48 hrs by sulforhodamine B assay; type: cell-based; settings: NIH3T3 cells; summary of the method: as §2
[7] = Cytotoxicity against african green monkey Vero cells assessed as growth inhibition after 48 hrs by sulforhodamine B assay; type: cell-based; settings: chlorocebus sabaeus; summary of the method: as §2
DU-145 = experiment: Cytotoxicity against human DU145 cells assessed as growth inhibition after 48 hrs by sulforhodamine B assay; type: functional; settings: DU-145, 48 h; summary of the method: as §2
MCF7 = experiment: Cytotoxicity against human MCF7 cells assessed as growth inhibition after 48 hrs by sulforhodamine B assay; type: functional; settings: MCF7, 48 h; summary of the method: as §2
M14 = experiment: Cytotoxicity against human M14 cells assessed as growth inhibition after 48 hrs by sulforhodamine B assay; type: functional; settings: M14, 48 h; summary of the method: as §2
HT-29 = experiment: Cytotoxicity against human HT-29 cells assessed as growth inhibition after 48 hrs by sulforhodamine B assay; type: functional; settings: HT-29, 48 h; summary of the method: as §2
K562 = experiment: Cytotoxicity against human K562 cells assessed as growth inhibition after 48 hrs by sulforhodamine B assay; type: functional; settings: K562, 48 h; summary of the method: as §2
Plasmodium berghei [8] = experiment: Antimalarial activity against chloroquine-susceptible Plasmodium berghei ANKA infected in Balb-C mouse assessed as mouse survival days at 20 mg/kg, ip qd for 4 days […] relative to untreated control; type: functional; settings: route intraperitoneal

Structure (SMILES): COc1cc(C(=O)NNC(=O)c2ccc3[nH]c(-c4ccc([N+](=O)[O-])o4)nc3c2)cc(OC)c1OC
- inhibition at 10000 µM (Plasmodium berghei [1]): 0%
- inhibition [2]: 69.4%
- inhibition in vivo at 20 mg/kg (Plasmodium berghei [3]): 9.4%
- IC50 (Plasmodium berghei [4]): 14.4 µM
- GI50 (NCI-H460): 31.2 µg/mL (≈ 64.9 µM)
- MIC [5]: > 25 µg/mL
- GI50 at 48 h [6]: 31.2 µg/mL (≈ 64.9 µM)
- GI50 at 48 h [7]: 31.2 µg/mL (≈ 64.9 µM)
- GI50 (DU-145): 15.6 µg/mL (≈ 32.5 µM)
- GI50 (MCF7): 31.2 µg/mL (≈ 64.9 µM)
- GI50 (M14): 15.6 µg/mL (≈ 32.5 µM)
- GI50 (HT-29): 31.2 µg/mL (≈ 64.9 µM)
- GI50 (K562): 31.2 µg/mL (≈ 64.9 µM)
- Survival (Plasmodium berghei [8]): 12.2 days
